Results taken from ChEMBL document CHEMBL1629656, “Oritavancin kills stationary-phase and biofilm Staphylococcus aureus cells in vitro” (Antimicrob Agents Chemother, 2009).
In brackets after ≈: the same amount, converted by molar mass. Activity calls are given as the source filed them. No cut-off for these calls is given here.

Tests used:
[1] = tested on: Staphylococcus aureus; assay: Antimicrobial activity against stationary-phase methicillin-sensitive Staphylococcus aureus ATCC 29213 assessed as membrane permeability at 4 ug/ml after 30 mins by propidium iodide staining-based fluorescence spectrophotometry; type: functional, organism-based
Procedure, shortened: (§1)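 Cells prepared as for depolarization, in HEPES-CaCl2 buffer with glucose (exponential) or without (stationary), OD600 0.005. Syto 9 at 5 μM and propidium iodide at 30 μM. Drug added without polysorbate 80. Loss of Syto 9 fluorescence (ex 485/em 535 nm) read for 30 min. Three repeats.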

[2] = tested on: Staphylococcus aureus; assay: Bactericidal activity against exponential-phase methicillin-sensitive Staphylococcus aureus ATCC 29213 grown on nutrient-depleted CAMHB medium at 4 ug/ml after 24 hrs by time kill analysis; type: functional, organism-based
[3] = tested on: Staphylococcus aureus; assay: Bactericidal activity against stationary-phase methicillin-sensitive Staphylococcus aureus ATCC 29213 grown on nutrient-depleted CAMHB medium at 4 ug/ml after 24 hrs by time kill analysis; type: functional, organism-based
Procedure, shortened: (§2)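 Overnight stationary-phase cultures inoculated at ~10^7 CFU/ml into strain-matched spent CAMHB (pH 7.0, filter-sterilized). Oritavancin was kept at 0.002% polysorbate 80; daptomycin wells had 50 μg/ml CaCl2. Incubation at 37°C, 225 rpm. Samples were charcoal-quenched (25 mg/ml) before plating; points are means of duplicates. Bactericidal means ≥3-log drop at 24 h versus inoculum. ≥3 repeats.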

[4] = tested on: Staphylococcus aureus; assay: Bactericidal activity against stationary-phase methicillin-sensitive Staphylococcus aureus ATCC 29213 grown on nutrient-depleted CAMHB medium at 16 ug/ml after 24 hrs by time kill analysis; type: functional, organism-based; procedure, shortened: as §2
[5] = tested on: Staphylococcus aureus; assay: Antimicrobial activity against stationary-phase methicillin-sensitive Staphylococcus aureus ATCC 29213 membrane depolarization at 4 ug/ml after 30 mins using DiSC3(5) dye based fluorescence spectrophotometry; type: functional, organism-based
Procedure, shortened: (§3)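 Cells loaded with 1.5 μM DiSC3(5) 30 min in the dark at ambient temperature, diluted to OD600 0.005. Drug added without polysorbate 80. Fluorescence (ex 612/em 665 nm) followed for 30 min. Three repeats.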

[6] = tested on: Staphylococcus aureus; assay: Bactericidal activity against exponential-phase methicillin-sensitive Staphylococcus aureus ATCC 29213 grown on nutrient-depleted CAMHB medium at 0.5 ug/ml after 24 hrs by time kill analysis; type: functional, organism-based
[7] = tested on: Staphylococcus aureus; assay: Bactericidal activity against exponential-phase methicillin-sensitive Staphylococcus aureus ATCC 29213 grown on nutrient-depleted CAMHB medium at 16 ug/ml after 24 hrs by time kill analysis; type: functional, organism-based
[8] = tested on: Staphylococcus aureus; assay: Bactericidal activity against exponential-phase methicillin-sensitive Staphylococcus aureus ATCC 29213 assessed as log reduction in bacterial count at 4 ug/ml within 2 hrs by time kill analysis; type: functional
[9] = tested on: Staphylococcus aureus; assay: Bactericidal activity against stationary-phase methicillin-resistant Staphylococcus aureus ATCC 33591 grown on nutrient-depleted CAMHB medium at 4 ug/ml after 24 hrs by time kill analysis; type: functional, organism-based; procedure, shortened: as §2
[10] = tested on: Staphylococcus aureus; assay: Antimicrobial activity against exponential-phase methicillin-sensitive Staphylococcus aureus ATCC 29213 assessed as membrane permeability at 4 ug/ml after 30 mins by propidium iodide staining-based fluorescence spectrophotometry; type: functional, organism-based; procedure, shortened: as §1
[11] = tested on: Staphylococcus aureus; assay: Antimicrobial activity against exponential-phase methicillin-sensitive Staphylococcus aureus ATCC 29213 assessed as membrane depolarization at 4 ug/ml after 30 mins using DiSC3(5) dye based fluorescence spectrophotometry; type: functional, organism-based; procedure, shortened: as §3
[12] = tested on: Staphylococcus aureus; assay: Bactericidal activity against stationary-phase vancomycin-resistant Staphylococcus aureus isolate VRS5 grown on nutrient-depleted CAMHB medium at 4 ug/ml after 24 hrs by time kill analysis; type: functional, organism-based; procedure, shortened: as §2
[13] = tested on: Staphylococcus aureus; assay: Bactericidal activity against stationary-phase methicillin-sensitive Staphylococcus aureus ATCC 29213 assessed as log reduction in bacterial count at 4 ug/ml within 2 hrs by time kill analysis; type: functional
[14] = tested on: Staphylococcus aureus; assay: Bactericidal activity against stationary-phase methicillin-resistant Staphylococcus aureus ATCC 33591 grown on nutrient-depleted CAMHB medium at 2 ug/ml after 24 hrs by time kill analysis; type: functional, organism-based; procedure, shortened: as §2
[15] = tested on: Staphylococcus aureus; assay: Bactericidal activity against stationary-phase vancomycin-resistant Staphylococcus aureus isolate VRS5 grown on nutrient-depleted CAMHB medium at 2 ug/ml after 24 hrs by time kill analysis
[16] = tested on: Staphylococcus aureus; assay: Antimicrobial activity against methicillin-sensitive Staphylococcus aureus ATCC 29213 assessed as inhibition of biofilm formation after 24 hrs by serial dilution method in presence of 0.002% polysorbate 80; type: functional
[17] = tested on: Staphylococcus aureus; assay: Bacteriostatic activity against stationary-phase methicillin-resistant Staphylococcus aureus ATCC 33591 grown on nutrient-depleted CAMHB medium at 8 ug/ml after 24 hrs by time kill analysis; type: functional, organism-based; procedure, shortened: as §2
[18] = tested on: Staphylococcus aureus; assay: Antimicrobial activity against 4.6 X 10^6 CFU/peg methicillin-susceptible Staphylococcus aureus ATCC 29213 planktonic cells by broth microdilution method
[19] = tested on: Staphylococcus aureus; assay: Antimicrobial activity against methicillin-sensitive Staphylococcus aureus ATCC 29213 planktonic cells by broth microdilution method in presence of 0.002% polysorbate 80; type: functional
[20] = tested on: Staphylococcus aureus; assay: Bacteriostatic activity against stationary-phase vancomycin-resistant Staphylococcus aureus isolate VRS5 grown on nutrient-depleted CAMHB medium at 8 ug/ml after 24 hrs by time kill analysis; type: functional, organism-based; procedure, shortened: as §2
[21] = tested on: Staphylococcus aureus; assay: Antimicrobial activity against methicillin-resistant Staphylococcus aureus ATCC 33591 planktonic cells by broth microdilution method in presence of 0.002% polysorbate 80; type: functional
[22] = tested on: Staphylococcus aureus; assay: Antimicrobial activity against methicillin-resistant Staphylococcus aureus ATCC 33591 assessed as inhibition of biofilm formation after 24 hrs by serial dilution method in presence of 0.002% polysorbate 80; type: functional
[23] = tested on: Staphylococcus aureus; assay: Antimicrobial activity against vancomycin-resistant Staphylococcus aureus isolate VRS5 planktonic cells by broth microdilution method in presence of 0.002% polysorbate 80; type: functional
[24] = tested on: Homo sapiens; assay: fCmax in human at 450 […]; type: ADME, organism-based; settings: in vivo
[25] = tested on: Staphylococcus aureus; assay: Antimicrobial activity against vancomycin-resistant Staphylococcus aureus isolate VRS5 assessed as inhibition of biofilm formation after 24 hrs by serial dilution method in presence of 0.002% polysorbate 80; type: functional
[26] = tested on: Staphylococcus aureus; assay: Bactericidal activity against stationary-phase vancomycin-resistant Staphylococcus aureus isolate VRS5 grown on nutrient-depleted CAMHB medium 16 ug/ml after 24 hrs by time kill analysis; type: functional, organism-based; procedure, shortened: as §2
[27] = tested on: Staphylococcus aureus; assay: Antimicrobial activity against exponential-phase methicillin-sensitive Staphylococcus aureus ATCC 29213 grown on nutrient-depleted CAMHB medium assessed as membrane depolarization at 16 ug/ml after 30 mins using DiSC3(5) dye based fluorescence spectrophotometry; type: functional, organism-based
Procedure, shortened: (§4)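 MSSA ATCC 29213 exponential-phase cells (OD600 ≈0.25 subculture in CAMHB) or stationary-phase cells were washed in 10 mM HEPES-Cl pH 7.5 with 50 μg/ml CaCl2; buffer had 5 mM glucose for exponential cells and none for stationary cells. Cells were loaded with 1.5 μM DiSC3(5) for 30 min in the dark, then diluted to OD600 0.005. Drug was added without polysorbate 80 and fluorescence (ex 612/em 665 nm) followed in real time for 30 min. Three repeats; one shown.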

[28] = tested on: Staphylococcus aureus; assay: Antimicrobial activity against stationary-phase methicillin-sensitive Staphylococcus aureus ATCC 29213 grown on nutrient-depleted CAMHB medium assessed as membrane permeability at 16 ug/ml after 30 mins by propidium iodide staining-based fluorescence spectrophotometry; type: functional, organism-based
Procedure, shortened: (§5)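 Cells prepared as for depolarization: exponential-phase ATCC 29213 in HEPES-CaCl2 buffer with 5 mM glucose, stationary-phase without glucose, final OD600 0.005. Stained with 5 μM Syto 9 plus 30 μM propidium iodide. Fluorescence (ex 485/em 535 nm) monitored for 30 min after drug addition, without polysorbate 80. Three repeats; one shown.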

[29] = tested on: Staphylococcus aureus; assay: Antimicrobial activity against stationary-phase methicillin-sensitive Staphylococcus aureus ATCC 29213 grown on nutrient-depleted CAMHB medium assessed as membrane depolarization at 16 ug/ml after 30 mins using DiSC3(5) dye based fluorescence spectrophotometry; type: functional, organism-based; procedure, shortened: as §4
[30] = tested on: Staphylococcus aureus; assay: Bactericidal activity against stationary-phase methicillin-sensitive Staphylococcus aureus ATCC 29213 assessed as log reduction in bacterial count at 16 ug/ml within 2 hrs by time kill analysis; type: functional
Procedure, shortened: (§6)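 Short (2-h) time-kill of ATCC 29213 at OD600 0.005 (~10^6 CFU/ml) in 10 mM HEPES-Cl pH 7.5 with 50 μg/ml CaCl2. Exponential cells had 5 mM glucose and stationary cells none. Oritavancin was tested without polysorbate 80; viable counts were taken by serial dilution plating. Three repeats; one shown.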

[31] = tested on: Staphylococcus aureus; assay: Antimicrobial activity against exponential-phase methicillin-sensitive Staphylococcus aureus ATCC 29213 grown on nutrient-depleted CAMHB medium assessed as membrane permeability at 16 ug/ml after 30 mins by propidium iodide staining-based fluorescence spectrophotometry; type: functional, organism-based; procedure, shortened: as §5
[32] = tested on: Staphylococcus aureus; assay: Inhibition of cell division in stationary-phase methicillin-resistant Staphylococcus aureus ATCC 43300 assessed as absence of appearance of septal midline at 16 ug/ml by transmission electron microscopy; type: functional, organism-based
Procedure, shortened: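 Stationary-phase MRSA ATCC 43300 (5 × 10^7 CFU/ml) exposed for 3 h in nutrient-depleted CAMHB. Cells were fixed in 2.5% glutaraldehyde, post-fixed in 2% osmium tetroxide and en bloc stained with uranyl acetate. Samples were ethanol-dehydrated, embedded in LR White, thin-sectioned, and stained with uranyl acetate/lead citrate. Septa were viewed by TEM at 100 kV.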

[33] = tested on: Staphylococcus aureus; assay: Bactericidal activity against exponential-phase methicillin-sensitive Staphylococcus aureus ATCC 29213 assessed as log reduction in bacterial count at 16 ug/ml within 15 mins by time kill analysis; type: functional; procedure, shortened: as §6
[34] = tested on: Staphylococcus aureus; assay: Antimicrobial activity against 4.6 X 10^6 CFU/peg methicillin-susceptible Staphylococcus aureus ATCC 29213 assessed as inhibition of biofilm formation after 24 hrs by serial dilution method

| SMILES | Activity [2] | Activity [3] | Activity [4] | Activity [6] | Activity [7] | Activity [9] | Activity [12] | Activity [14] | Activity [15] | MBEC [16] | MIC [19] | MBEC [22] | MIC [23] | other results |
| --- | --- | --- | --- | --- | --- | --- | --- | --- | --- | --- | --- | --- | --- | --- |
| CCCCCCCCCC(=O)N[C@@H](Cc1c[nH]c2ccccc12)C(=O)N[C@H](CC(N)=O)C(=O)N[C@@H](CC(=O)O)C(=O)N[C@@H]1C(=O)NCC(=O)N[C@@H](CCCN)C(=O)N[C@@H](CC(=O)O)C(=O)N[C@H](C)C(=O)N[C@@H](CC(=O)O)C(=O)NCC(=O)N[C@H](CO)C(=O)N[C@@H]([C@H](C)CC(=O)O)C(=O)N[C@@H](CC(=O)c2ccccc2N)C(=O)O[C@@H]1C | Active | inactive | inactive | Active | Active | Active | inactive | Active | inactive |  |  |  |  | Activity [1]: inactive; Activity [5]: inactive; FC [8]: 3.4; Activity [10]: Active; Activity [11]: Active; FC [13]: 0.7 |
| CC(=O)NC[C@H]1CN(c2ccc(N3CCOCC3)c(F)c2)C(=O)O1 [LINEZOLID] |  |  |  |  |  |  |  |  |  | >128 µg/mL | 8 µg/mL |  |  | Activity [17]: inactive; MIC [18]: 8 µg/mL (≈ 23.7 µM); Activity [20]: inactive |
| CO[C@H]1/C=C/O[C@@]2(C)Oc3c(C)c(O)c4c(O)c(c(/C=N/N5CCN(C)CC5)c(O)c4c3C2=O)NC(=O)/C(C)=C\C=C\[C@H](C)[C@H](O)[C@@H](C)[C@@H](O)[C@@H](C)[C@H](OC(C)=O)[C@@H]1C [RIFAMPIN] |  |  |  |  |  | Active | inactive | Active | inactive | 4 µg/mL | < 0.02 µg/mL | 0.25 µg/mL | < 0.03 µg/mL | MIC [21]: < 0.03 µg/mL; fCmax [24]: 2 µg/mL |
| CN[C@H](CC(C)C)C(=O)N[C@H]1C(=O)N[C@@H](CC(N)=O)C(=O)N[C@H]2C(=O)N[C@H]3C(=O)N[C@H](C(=O)N[C@H](C(=O)O)c4cc(O)cc(O)c4-c4cc3ccc4O)[C@H](O)c3ccc(c(Cl)c3)Oc3cc2cc(c3O[C@@H]2O[C@H](CO)[C@@H](O)[C@H](O)[C@H]2O[C@H]2C[C@](C)(N)[C@H](O)[C@H](C)O2)Oc2ccc(cc2Cl)[C@H]1O [VANCOMYCIN] | Active | inactive | inactive | Active | Active |  |  |  |  | >128 µg/mL |  | >=128 ug ml-1 | > 128 µg/mL | MBEC [25]: >128 µg/mL; Activity [26]: inactive; Activity [27]: inactive; Activity [28]: inactive; Activity [29]: inactive; Activity [30]: inactive; Activity [31]: inactive; inhibition [32]: inactive; Activity [33]: inactive; MBEC [34]: >128 µg/mL |
